According to ChEMBL document CHEMBL2176883, “Aminopiperidine sulfonamide Cav2.2 channel inhibitors for the treatment of chronic pain” (J Med Chem, 2012):

Legend:
[1] = target: T1, Voltage-dependent N-type calcium channel subunit alpha-1B (Homo sapiens, UniProt Q00975); test: Inhibition of human Cav2.2 expressed CBK cells assessed as inhibition of channel current at 10 uM at holding membrane potential -90 mV by conventional patch clamp electrophysiology assay
Summary of the method: (§1)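 Cav2.2 current block was measured at a depolarized (−40 mV) or hyperpolarized (−90 mV) potential. At −40 mV, n = 2, 3, 4 and 1 at 0.3, 1, 3 and 10 μM. At −90 mV, n = 4 and 6 at 3 and 10 μM. Values are mean ± SEM.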

[2] = test system: Brain; test: Drug metabolism in Sprague-Dawley rat assessed as 3-trifluoromethylbenzenesulfonamide level in brain at 10 mg/kg, po after 8 hrs; assay type: ADME, organism-based; set-up: dose 10 mg/kg, route oral; conditions: in vivo
Summary of the method: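 Male Sprague-Dawley rats were given a 10 mg/kg oral dose. Parent and metabolite concentrations were measured in whole blood and brain over time, including 8 h postdose.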

[3] = test system: Rattus norvegicus; test: Dose normalized AUC in rat at 3 mg/kg, po and 1 mg/kg, iv; assay type: ADME, organism-based; conditions: in vivo
Summary of the method: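 Rat pharmacokinetics from iv and po arms: 0.6 mg/kg iv with 1.8 mg/kg po, or 1 mg/kg iv with 3 mg/kg po. AUC was normalized to po dose (μM·h·kg/mg). Clearance (mL/min/kg) and half-life come from the iv arm, and F% is oral bioavailability.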

[4] = Plasma concentration in rat complete Freund's adjuvant-induced pain model at 10 mg/kg, po after 3 hrs; assay type: ADME, organism-based; set-up: dose 10 mg/kg, route oral
Summary of the method: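 Separate CFA-treated rats given single oral 10 mg/kg dose; plasma exposure measured 3 h after dosing.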

[5] = Plasma concentration in vagotomized dog at 3 mg/kg, iv after 60 mins; assay type: ADME, organism-based, Canis lupus familiaris; set-up: dose 3 mg/kg, route intravenous
Summary of the method: (§2)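 Anesthetized, vagotomized dogs; intravenous infusion in sequential rising doses of 1, 3 and 10 mg/kg (cumulative); plasma exposure sampled at indicated time points, n = 3.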

[6] = test system: Rattus norvegicus; test: Antinociceptive activity in po dosed rat assessed as reversal of complete Freund's adjuvant-induced pain after 3 hrs; assay type: functional, organism-based
Summary of the method: (§3)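 In the rat CFA inflammatory pain model, compound was given orally at 30 mg/kg and allodynia was read at 1 and 3 h postdose. Average % reversal = (postdose − predose)/(preinjury − predose) for each rat, n = 6. Plasma exposure at 3 h was measured in satellite rats (n = 2).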

[7] = test system: Canis familiaris; test: Cardiotoxicity in vagotomized dog assessed as PR interval at 1 to 10 mg/kg, iv up to 90 mins; assay type: toxicity, organism-based, Canis lupus familiaris; set-up: dose 1-10 mg/kg, route intravenous; conditions: in vivo, 1.5 h
Summary of the method: (§4)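 Anesthetized, vagotomized dogs received an intravenous infusion in sequential rising cumulative doses of 1, 3 and 10 mg/kg. MAP, HR, QRS, PR and QTc were monitored, with plasma exposure sampled at the indicated time points (n = 3).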

[8] = test system: Canis familiaris; test: Cardiotoxicity in vagotomized dog assessed as mean arterial pressure at 1 to 10 mg/kg, iv up to 90 mins; assay type: toxicity, organism-based, Canis lupus familiaris, Artery; set-up: dose 1-10 mg/kg, route intravenous; conditions: in vivo, 1.5 h; summary of the method: as §4
[9] = test system: Liver microsomes; test: Drug metabolism in rat liver microsomes assessed as assessed as 3-trifluoromethylbenzenesulfonamide level level; assay type: ADME, Microsome
[10] = test system: Rattus norvegicus; test: Antinociceptive activity in rat assessed as reversal of complete Freund's adjuvant-induced pain at 30 mg/kg, po after 3 hrs; assay type: functional; summary of the method: as §3
[11] = target: T1, Voltage-dependent N-type calcium channel subunit alpha-1B; test: Inhibition of human Cav2.2 expressed CBK cells assessed as inhibition of channel current at 3 uM at holding membrane potential -40 mV by conventional patch clamp electrophysiology assay; summary of the method: as §1
[12] = target: hERG (Homo sapiens, UniProt Q12809); test: Displacement of [35S]-MK-0499 from human ERG at 10 uM; conditions: probe [35S]-MK-0499
Summary of the method: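 hERG binding was measured as displacement of 35S-labeled MK-0499 at single test concentrations.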

[13] = Metabolic stability in rat liver microsomes assessed as compound remaining at 1 uM after 1 hr; assay type: ADME, Microsome; conditions: read-out: Stability
Summary of the method: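 Compound at 1 μM was incubated with human or rat liver microsomes (1 mg/mL) for 1 h, and the percentage of parent remaining was determined.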

[14] = target: T1, Voltage-dependent N-type calcium channel subunit alpha-1B; test: Inhibition of human Cav2.2 expressed CBK cells assessed as inhibition of channel current at <1 uM at holding membrane potential -40 mV by conventional patch clamp electrophysiology assay; summary of the method: as §1
[15] = test system: Canis familiaris; test: Cardiotoxicity in vagotomized dog assessed as QRS interval at 1 to 10 mg/kg, iv up to 90 mins; assay type: toxicity, organism-based, Canis lupus familiaris; set-up: dose 1-10 mg/kg, route intravenous; conditions: in vivo, 1.5 h; summary of the method: as §4
[16] = Plasma concentration in rat complete Freund's adjuvant-induced pain model at 30 mg/kg, po after 3 hrs; assay type: ADME, organism-based; set-up: dose 30 mg/kg, route oral
Summary of the method: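 Satellite rats in CFA inflammatory pain study, 30 mg/kg po; plasma exposure (μM) at 3 h, n = 2, standard deviation.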

[17] = target: T2, PXR (Homo sapiens, UniProt O75469); test: Activation of PXR at 10 uM relative to control; conditions: read-out: max activation
T2 sequence (O75469 whole entry): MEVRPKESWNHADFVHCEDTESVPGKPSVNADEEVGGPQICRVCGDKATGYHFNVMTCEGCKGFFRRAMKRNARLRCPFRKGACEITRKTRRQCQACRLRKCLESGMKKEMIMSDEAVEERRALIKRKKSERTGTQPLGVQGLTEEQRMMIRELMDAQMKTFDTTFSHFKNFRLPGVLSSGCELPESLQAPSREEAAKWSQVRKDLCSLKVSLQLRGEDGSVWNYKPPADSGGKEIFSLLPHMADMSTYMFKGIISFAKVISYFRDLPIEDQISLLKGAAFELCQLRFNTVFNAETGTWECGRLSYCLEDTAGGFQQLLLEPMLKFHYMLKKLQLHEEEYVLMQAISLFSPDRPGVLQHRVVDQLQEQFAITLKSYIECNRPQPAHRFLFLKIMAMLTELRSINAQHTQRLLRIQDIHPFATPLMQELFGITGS

[18] = test system: Canis familiaris; test: Cardiotoxicity in vagotomized dog assessed as heart rate at 1 to 10 mg/kg, iv up to 90 mins; assay type: toxicity, organism-based, Canis lupus familiaris; set-up: dose 1-10 mg/kg, route intravenous; conditions: in vivo, 1.5 h; summary of the method: as §4
[19] = test system: Mus musculus; test: Antinociceptive activity in Cav2.2 deficient mouse SNL neuropathic pain model assessed as reversal of mechanical allodynia at 30 mg/kg, po after 2 hrs; assay type: functional
Summary of the method: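 Cav2.2+/+ and Cav2.2−/− mice underwent spinal nerve ligation, then got a single 30 mg/kg oral dose. Mechanical allodynia was scored 2 h postdose.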

[20] = test system: Canis familiaris; test: Cardiotoxicity in vagotomized dog assessed as QTc interval at 1 to 10 mg/kg, iv up to 90 mins; assay type: toxicity, organism-based, Canis lupus familiaris; set-up: dose 1-10 mg/kg, route intravenous; conditions: in vivo, 1.5 h; summary of the method: as §4
[21] = test system: Rattus norvegicus; test: Analgesic activity in po dosed rat SNL neuropathic pain model assessed as reversal of mechanical allodynia after 1 to 24 hrs; assay type: functional, organism-based
[22] = test system: Liver microsomes; test: Drug metabolism in human liver microsomes assessed as assessed as 3-trifluoromethylbenzenesulfonamide level level; assay type: ADME, Microsome
[23] = Plasma concentration in vagotomized dog at 1 mg/kg, iv after 30 mins; assay type: ADME, organism-based, Canis lupus familiaris; set-up: dose 1 mg/kg, route intravenous; summary of the method: as §2

T1 sequence (Q00975 whole entry, looked up): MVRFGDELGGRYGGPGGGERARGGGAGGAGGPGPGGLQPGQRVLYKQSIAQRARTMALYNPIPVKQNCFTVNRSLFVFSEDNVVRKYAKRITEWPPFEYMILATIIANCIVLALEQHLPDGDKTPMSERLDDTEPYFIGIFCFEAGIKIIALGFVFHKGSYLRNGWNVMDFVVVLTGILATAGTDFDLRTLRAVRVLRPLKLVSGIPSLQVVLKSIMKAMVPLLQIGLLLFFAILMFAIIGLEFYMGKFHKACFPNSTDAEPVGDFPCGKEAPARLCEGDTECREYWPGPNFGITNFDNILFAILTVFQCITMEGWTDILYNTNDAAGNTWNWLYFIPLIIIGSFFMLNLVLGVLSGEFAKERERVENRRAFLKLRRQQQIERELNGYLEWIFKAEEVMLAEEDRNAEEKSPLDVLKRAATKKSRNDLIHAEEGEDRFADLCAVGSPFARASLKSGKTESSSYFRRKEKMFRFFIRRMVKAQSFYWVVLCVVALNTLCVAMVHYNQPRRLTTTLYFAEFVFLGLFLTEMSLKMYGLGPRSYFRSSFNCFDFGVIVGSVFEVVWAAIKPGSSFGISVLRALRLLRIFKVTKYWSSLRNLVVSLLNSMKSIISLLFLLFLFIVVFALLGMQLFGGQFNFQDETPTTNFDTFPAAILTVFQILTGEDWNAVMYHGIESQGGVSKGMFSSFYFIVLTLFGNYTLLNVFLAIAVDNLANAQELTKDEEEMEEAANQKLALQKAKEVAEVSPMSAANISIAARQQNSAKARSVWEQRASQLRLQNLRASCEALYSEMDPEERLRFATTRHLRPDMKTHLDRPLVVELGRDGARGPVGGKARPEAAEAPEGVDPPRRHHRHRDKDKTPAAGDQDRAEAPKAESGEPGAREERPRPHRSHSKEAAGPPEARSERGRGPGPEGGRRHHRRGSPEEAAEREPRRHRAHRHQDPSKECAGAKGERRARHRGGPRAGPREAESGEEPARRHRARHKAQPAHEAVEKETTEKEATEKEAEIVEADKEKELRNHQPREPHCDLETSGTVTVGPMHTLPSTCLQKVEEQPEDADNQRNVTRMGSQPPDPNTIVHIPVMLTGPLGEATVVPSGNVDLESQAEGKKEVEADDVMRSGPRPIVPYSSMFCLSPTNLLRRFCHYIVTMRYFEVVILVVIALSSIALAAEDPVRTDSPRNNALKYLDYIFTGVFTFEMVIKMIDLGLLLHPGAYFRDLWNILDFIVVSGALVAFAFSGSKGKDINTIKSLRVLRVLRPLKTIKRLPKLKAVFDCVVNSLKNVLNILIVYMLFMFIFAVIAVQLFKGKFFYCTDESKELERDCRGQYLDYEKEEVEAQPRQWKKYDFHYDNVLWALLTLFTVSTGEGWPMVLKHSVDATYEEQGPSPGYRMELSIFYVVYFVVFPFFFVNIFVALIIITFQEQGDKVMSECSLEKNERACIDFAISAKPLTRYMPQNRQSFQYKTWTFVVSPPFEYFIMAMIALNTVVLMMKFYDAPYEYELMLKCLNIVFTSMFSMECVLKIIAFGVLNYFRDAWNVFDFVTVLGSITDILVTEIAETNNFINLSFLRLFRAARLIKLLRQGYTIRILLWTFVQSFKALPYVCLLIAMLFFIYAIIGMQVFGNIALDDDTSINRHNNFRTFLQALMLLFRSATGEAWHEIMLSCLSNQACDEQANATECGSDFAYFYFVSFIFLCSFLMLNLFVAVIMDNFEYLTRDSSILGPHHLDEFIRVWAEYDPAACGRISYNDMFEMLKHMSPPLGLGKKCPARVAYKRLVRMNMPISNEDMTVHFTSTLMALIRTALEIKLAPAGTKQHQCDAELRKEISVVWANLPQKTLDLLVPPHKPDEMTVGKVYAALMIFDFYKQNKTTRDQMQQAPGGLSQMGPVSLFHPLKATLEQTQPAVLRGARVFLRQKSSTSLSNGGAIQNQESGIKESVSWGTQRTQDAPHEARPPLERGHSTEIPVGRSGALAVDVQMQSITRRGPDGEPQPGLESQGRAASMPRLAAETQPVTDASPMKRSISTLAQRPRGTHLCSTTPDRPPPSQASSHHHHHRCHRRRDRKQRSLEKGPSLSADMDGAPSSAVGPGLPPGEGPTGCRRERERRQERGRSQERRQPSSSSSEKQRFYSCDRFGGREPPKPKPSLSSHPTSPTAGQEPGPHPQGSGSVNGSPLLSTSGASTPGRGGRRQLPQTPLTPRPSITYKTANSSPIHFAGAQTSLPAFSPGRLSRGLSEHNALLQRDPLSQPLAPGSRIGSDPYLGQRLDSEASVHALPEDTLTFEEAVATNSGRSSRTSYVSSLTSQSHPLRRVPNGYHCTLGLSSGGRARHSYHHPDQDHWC
Chain of hERG (Q12809 whole entry): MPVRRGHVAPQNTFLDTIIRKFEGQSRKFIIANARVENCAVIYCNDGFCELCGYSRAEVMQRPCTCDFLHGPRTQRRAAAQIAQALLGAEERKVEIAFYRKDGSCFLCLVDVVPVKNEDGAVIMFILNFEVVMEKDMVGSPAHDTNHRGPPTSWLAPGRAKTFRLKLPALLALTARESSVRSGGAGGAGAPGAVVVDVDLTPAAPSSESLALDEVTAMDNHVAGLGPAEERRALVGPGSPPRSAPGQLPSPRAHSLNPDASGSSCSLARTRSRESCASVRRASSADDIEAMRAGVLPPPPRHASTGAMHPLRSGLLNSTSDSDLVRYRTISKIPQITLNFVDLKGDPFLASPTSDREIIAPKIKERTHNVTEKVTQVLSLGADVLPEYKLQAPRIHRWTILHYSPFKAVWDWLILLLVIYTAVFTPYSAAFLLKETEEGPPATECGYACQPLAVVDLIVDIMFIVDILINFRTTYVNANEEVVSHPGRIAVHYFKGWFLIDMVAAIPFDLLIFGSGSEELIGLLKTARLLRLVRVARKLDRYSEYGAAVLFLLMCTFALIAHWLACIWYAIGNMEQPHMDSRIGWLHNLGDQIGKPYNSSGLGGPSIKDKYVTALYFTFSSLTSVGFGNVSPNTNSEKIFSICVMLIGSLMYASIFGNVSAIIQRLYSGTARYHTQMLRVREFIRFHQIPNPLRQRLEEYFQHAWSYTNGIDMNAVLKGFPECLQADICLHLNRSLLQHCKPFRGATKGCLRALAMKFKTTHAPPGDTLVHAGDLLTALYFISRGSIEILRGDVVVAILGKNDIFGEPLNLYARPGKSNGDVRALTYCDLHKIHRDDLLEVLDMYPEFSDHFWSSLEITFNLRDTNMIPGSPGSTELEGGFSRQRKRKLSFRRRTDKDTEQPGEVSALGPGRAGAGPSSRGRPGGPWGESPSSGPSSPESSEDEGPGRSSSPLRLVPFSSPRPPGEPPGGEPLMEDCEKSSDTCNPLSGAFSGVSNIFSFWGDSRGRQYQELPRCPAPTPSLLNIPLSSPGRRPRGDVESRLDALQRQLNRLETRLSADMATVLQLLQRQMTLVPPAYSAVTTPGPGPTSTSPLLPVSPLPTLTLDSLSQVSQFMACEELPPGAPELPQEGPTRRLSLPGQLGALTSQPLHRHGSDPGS

With `CS(=O)(=O)c1ccc(F)cc1C(=O)N1CCC(N(C2CC2)S(=O)(=O)c2cccc(C(F)(F)F)c2)CC1` the inhibition [1] was 43%, the Drug metabolism [2] was “Active” and the AUC/dose [3] was 0.86 µM·kg·h/mg. For the same compound, the concentration at 3 h [4] was 1660 nM, the concentration at 1 h [5] was 5790 nM and the Activity [6] was “Dose-dependent effect”. For the same compound, the Activity [7] was “Non-toxic”, the Activity [8] was “Non-toxic” and the Drug metabolism [9] was “Active”. The Activity [10] was 57%, the inhibition [11] was 84% and the inhibition at 10 µM [12] was 32%. For the same compound, the remaining at 1 h, 1 µM [13] was 40%, the inhibition [14] was greater than 50% and the Activity [15] was “Non-toxic”. For the same compound, the concentration at 3 h [16] was 1600 nM, the Emax at 10 µM [17] was 124% and the Activity [18] was “Non-toxic”. The Activity [19] was 9%, the Activity [20] was “Non-toxic” and the Activity [21] was “Dose-dependent effect”. The Drug metabolism [22] was “Active” and the concentration at 0.5 h [23] was 1960 nM.
